# Laboratory results from ChEMBL document CHEMBL2424622, “Development of amino-pyrimidine inhibitors of c-Jun N-terminal kinase (JNK): kinase profiling guided optimization of a 1,2,3-benzotriazole lead” (Bioorg Med Chem Lett, 2013).
# What was measured:
# [1] = target: T1, Mitogen-activated protein kinase 9 (Homo sapiens, UniProt P45984); assay: Ratio of IC50 for human JNK2 in presence of human serum to IC50 for human JNK2 in absence of human serum
# Target sequence in this assay (P45984 whole entry, looked up): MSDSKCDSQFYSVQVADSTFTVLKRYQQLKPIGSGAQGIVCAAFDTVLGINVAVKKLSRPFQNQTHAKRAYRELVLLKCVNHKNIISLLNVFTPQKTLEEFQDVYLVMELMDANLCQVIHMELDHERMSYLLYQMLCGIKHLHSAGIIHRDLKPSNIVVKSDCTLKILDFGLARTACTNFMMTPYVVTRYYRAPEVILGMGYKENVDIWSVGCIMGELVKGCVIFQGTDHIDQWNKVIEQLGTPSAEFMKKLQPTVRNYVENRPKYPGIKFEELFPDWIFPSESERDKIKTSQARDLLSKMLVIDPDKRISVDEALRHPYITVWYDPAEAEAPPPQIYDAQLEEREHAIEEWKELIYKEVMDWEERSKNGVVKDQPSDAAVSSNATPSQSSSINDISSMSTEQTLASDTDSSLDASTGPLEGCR
# [2] = target: c-Jun N-terminal kinase, JNK (Homo sapiens, UniProt P45983+P53779+P45984); assay: Inhibition of JNK in human SW1353 cells assessed as inhibition of TNFalpha-induced c-Jun phosphorylation incubated for 30 mins prior to TNFalpha induction measured after 20 mins; format: cell-based
# Method in brief: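 SW1353 cells were stimulated with TNFa, and the read-out was inhibition of phosphorylation of the downstream substrate c-Jun. Values are the mean of at least three experiments.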
# [3] = target: Mitogen-activated protein kinase 8 (Homo sapiens, UniProt P45983)
# [4] = target: T1, Mitogen-activated protein kinase 9
# Target sequence in this assay (P45984 whole entry): as the sequence (P45984 whole entry, looked up) above
# [5] = target: Cyclin-dependent kinase 2/cyclin E1 (Homo sapiens, UniProt P24941); assay: Inhibition of human recombinant CDK2/GST-tagged cyclin E expressed in baculovirus infected insect cells assessed as inhibition of 6XHis-tagged retinoblastoma protein (386 to 928) phosphorylation after 30 mins by scintillation counting analysis in presence of [gamma-33P]-ATP
# Method in brief: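 CDK2 activity was measured as phosphorylation of a 6-histidine-tagged truncated retinoblastoma protein (amino acids 386–928) using [γ-33P]ATP.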
# Homo sapiens = organism: Homo sapiens; assay: Selectivity ratio of IC50 for human JNK2 to IC50 for human JNK1
# Method in brief: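 JNK1 and JNK2 activities were each measured as phosphorylation of GST-ATF2 (19–96) with [γ-33P]ATP, and IC50s were determined for each enzyme. The ratio is JNK2 IC50 over JNK1 IC50. IC50s are the mean of at least three experiments.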
# [6] = target: Cyclin-dependent kinase 4/cyclin D1 (Homo sapiens, UniProt P11802); assay: Inhibition of human recombinant human GST-tagged CDK4/cyclin D1 expressed in baculovirus infected insect cells assessed as inhibition of 6XHis-tagged retinoblastoma protein (386 to 928) phosphorylation after 30 mins by scintillation counting analysis in presence of [gamma-33P]-ATP
# [7] = target: Mitogen-activated protein kinase 10 (Homo sapiens, UniProt P53779); assay: Inhibition of human JNK3 assessed as inhibition of GST-tagged ATF2 (19 to 96) phosphorylation incubated for 10 mins prior to substrate addition measured after 30 mins by scintillation counting analysis in presence of [gamma-33P]-ATP
# [8] = target: Cyclin-dependent kinase 1/cyclin B1 (Homo sapiens, UniProt P06493); assay: Inhibition of human recombinant human CDK1/GST-tagged cyclin B expressed in baculovirus infected insect cells assessed as inhibition of 6XHis-tagged retinoblastoma protein (386 to 928) phosphorylation after 30 mins by scintillation counting analysis in presence of [gamma-33P]-ATP
# HCT-116 = assay: Cytotoxicity against human HCT116 cells assessed as cell viability by WST-1 reduction assay; format: cell-based
# Method in brief: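 Cytotoxicity was measured in an HCT-116 cell proliferation assay as reduction of WST-1 reagent. Values are the mean of at least three experiments.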
# MAP kinase p38 = MAP kinase p38 (Homo sapiens, UniProt O15264+Q15759+Q16539+P53778); assay: Inhibition of p38 (unknown origin); format: protein assay
# Cytochrome P450 2C9 = Cytochrome P450 2C9 (Homo sapiens, UniProt P11712); assay: Inhibition of CYP2C9 (unknown origin); format: ADME
# [9] = Clearance in human liver microsomes; format: ADME, Microsome; settings: read-out: CLH
# Method in brief: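 Intrinsic clearance was measured in vitro in human liver microsomes and expressed per mg microsomal protein.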
# Chain of Mitogen-activated protein kinase 8 (P45983 whole entry): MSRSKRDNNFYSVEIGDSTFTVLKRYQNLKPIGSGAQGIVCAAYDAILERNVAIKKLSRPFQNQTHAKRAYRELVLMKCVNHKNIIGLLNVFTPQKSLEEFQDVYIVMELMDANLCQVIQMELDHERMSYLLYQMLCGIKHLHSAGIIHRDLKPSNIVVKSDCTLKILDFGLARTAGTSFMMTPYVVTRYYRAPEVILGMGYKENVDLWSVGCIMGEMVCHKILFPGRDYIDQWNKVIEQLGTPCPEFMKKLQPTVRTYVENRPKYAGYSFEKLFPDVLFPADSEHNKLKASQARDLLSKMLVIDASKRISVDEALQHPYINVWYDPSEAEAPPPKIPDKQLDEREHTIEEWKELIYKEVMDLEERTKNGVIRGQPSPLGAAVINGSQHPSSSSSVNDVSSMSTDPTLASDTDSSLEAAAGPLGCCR
# Chain of Cytochrome P450 2C9 (P11712 whole entry): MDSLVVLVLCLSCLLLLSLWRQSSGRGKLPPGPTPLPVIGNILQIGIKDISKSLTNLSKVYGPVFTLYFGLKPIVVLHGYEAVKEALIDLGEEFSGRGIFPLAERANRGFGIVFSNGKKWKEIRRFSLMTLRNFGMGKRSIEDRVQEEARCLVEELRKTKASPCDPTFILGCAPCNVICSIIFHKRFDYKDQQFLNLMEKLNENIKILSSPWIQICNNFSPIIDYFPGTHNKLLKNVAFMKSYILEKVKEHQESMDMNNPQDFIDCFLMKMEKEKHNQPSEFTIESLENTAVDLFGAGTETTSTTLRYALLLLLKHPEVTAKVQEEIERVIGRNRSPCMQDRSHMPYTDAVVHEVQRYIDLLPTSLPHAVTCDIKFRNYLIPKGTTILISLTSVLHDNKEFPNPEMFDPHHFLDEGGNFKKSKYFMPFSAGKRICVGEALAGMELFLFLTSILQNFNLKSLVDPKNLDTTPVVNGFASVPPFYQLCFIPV
# Chain of Cyclin-dependent kinase 4/cyclin D1 (P11802 whole entry): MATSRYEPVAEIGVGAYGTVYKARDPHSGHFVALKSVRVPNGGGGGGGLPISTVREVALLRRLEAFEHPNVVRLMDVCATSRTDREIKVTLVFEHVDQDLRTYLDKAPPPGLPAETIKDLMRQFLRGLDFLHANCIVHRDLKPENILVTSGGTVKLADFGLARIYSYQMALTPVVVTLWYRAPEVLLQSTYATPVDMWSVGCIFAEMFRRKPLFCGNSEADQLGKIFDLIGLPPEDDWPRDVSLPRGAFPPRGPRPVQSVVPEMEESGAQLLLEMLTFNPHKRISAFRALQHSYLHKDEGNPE
# Chain of Cyclin-dependent kinase 4/cyclin D1 (P24385 whole entry, further chain): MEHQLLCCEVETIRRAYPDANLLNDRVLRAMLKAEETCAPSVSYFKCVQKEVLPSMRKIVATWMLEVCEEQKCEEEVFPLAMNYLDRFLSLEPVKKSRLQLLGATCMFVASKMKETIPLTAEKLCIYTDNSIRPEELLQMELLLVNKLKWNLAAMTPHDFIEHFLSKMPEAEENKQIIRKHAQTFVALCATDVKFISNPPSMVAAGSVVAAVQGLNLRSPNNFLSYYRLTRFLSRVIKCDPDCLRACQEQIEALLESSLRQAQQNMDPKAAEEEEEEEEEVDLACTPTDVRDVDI
# Chain of Mitogen-activated protein kinase 10 (P53779 whole entry): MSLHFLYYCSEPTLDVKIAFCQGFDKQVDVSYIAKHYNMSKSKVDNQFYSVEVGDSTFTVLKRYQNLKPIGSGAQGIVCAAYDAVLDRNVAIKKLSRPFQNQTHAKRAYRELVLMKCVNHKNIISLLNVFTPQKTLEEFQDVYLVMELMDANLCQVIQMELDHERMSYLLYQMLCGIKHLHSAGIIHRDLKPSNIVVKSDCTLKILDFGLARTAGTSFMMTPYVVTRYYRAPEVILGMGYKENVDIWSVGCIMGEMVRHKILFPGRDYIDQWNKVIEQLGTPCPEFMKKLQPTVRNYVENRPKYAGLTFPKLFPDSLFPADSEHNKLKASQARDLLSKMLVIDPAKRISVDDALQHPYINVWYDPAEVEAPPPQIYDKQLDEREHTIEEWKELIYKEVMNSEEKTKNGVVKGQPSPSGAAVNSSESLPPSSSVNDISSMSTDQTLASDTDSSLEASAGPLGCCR
# Chain of Cyclin-dependent kinase 1/cyclin B1 (P06493 whole entry): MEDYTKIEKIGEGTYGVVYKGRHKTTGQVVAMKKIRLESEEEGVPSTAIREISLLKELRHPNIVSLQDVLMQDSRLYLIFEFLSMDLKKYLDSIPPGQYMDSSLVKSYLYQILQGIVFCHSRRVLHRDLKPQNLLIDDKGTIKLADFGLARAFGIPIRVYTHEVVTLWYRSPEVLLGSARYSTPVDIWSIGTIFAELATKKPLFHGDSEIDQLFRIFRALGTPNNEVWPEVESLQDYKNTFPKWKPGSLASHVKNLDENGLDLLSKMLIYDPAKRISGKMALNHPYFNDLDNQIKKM
# Chain of Cyclin-dependent kinase 1/cyclin B1 (P14635 whole entry, further chain): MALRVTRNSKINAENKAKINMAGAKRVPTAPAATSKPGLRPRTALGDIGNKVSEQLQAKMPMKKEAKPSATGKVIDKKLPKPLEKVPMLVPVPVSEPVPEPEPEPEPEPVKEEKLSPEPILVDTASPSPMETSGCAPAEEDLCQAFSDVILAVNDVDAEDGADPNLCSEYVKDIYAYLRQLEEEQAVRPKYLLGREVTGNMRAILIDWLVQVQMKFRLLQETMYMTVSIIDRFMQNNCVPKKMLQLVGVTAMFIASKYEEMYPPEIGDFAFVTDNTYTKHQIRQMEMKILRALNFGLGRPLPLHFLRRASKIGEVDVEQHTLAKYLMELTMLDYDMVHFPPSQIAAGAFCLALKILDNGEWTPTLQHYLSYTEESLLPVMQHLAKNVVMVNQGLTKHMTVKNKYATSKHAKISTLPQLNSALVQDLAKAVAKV
SMILES,Ratio IC50 [1],IC50 [2] [µM],IC50 [3] [nM],IC50 [4] [nM],IC50 [5] [nM],Ratio IC50 (Homo sapiens),IC50 [6] [nM],IC50 [7] [nM],IC50 [8] [nM],IC50 (MAP kinase p38) [µM],IC50 (Cytochrome P450 2C9) [nM],microsomal CLint [9] [µL/min/mg],IC50 (HCT-116) [µM]
c1ccc2c(c1)nnn2-c1ccnc(NC2CCCCC2)n1,,,100,390,2700,4,,,,,,,
CS(=O)(=O)N[C@H]1CC[C@H](Nc2nccc(-n3nnc4ccccc43)n2)CC1,,1.3,24,97,300,4,910,114,1520,> 10,,,2.3
CC(C)(O)[C@H]1CC[C@H](Nc2nccc(-n3ccc4c(OCCCS(C)(=O)=O)cccc43)n2)CC1,6.3,0.35,4,27,,,,,,,,,
O=C([C@H]1CC[C@H](Nc2nccc(-n3nnc4ccccc43)n2)CC1)N1CCCC1,,3.3,120,400,> 6200,4,,,,,,,> 30
CC(=O)N[C@H]1CC[C@H](Nc2nccc(-n3nnc4ccccc43)n2)CC1,,1.5,39,230,570,4,,,,,39,,16
CN(C)S(=O)(=O)N[C@H]1CC[C@H](Nc2nccc(-n3nnc4ccccc43)n2)CC1,,4.9,19,76,1700,4,,,,,,,22
CS(=O)(=O)NCCCOc1cccc2c1cnn2-c1ccnc(N[C@H]2CC[C@H](O)CC2)n1,17,1.1,56,246,,,,,,,,,
CS(=O)(=O)CCOc1cccc2c1cnn2-c1ccnc(N[C@H]2CC[C@H](O)CC2)n1,4,0.98,33,151,,,,,,,,,
CS(=O)(=O)CCCOc1cccc2c1ccn2-c1ccnc(N[C@H]2CC[C@H](C(=O)N3CCC(F)(F)CC3)CC2)n1,4.2,1.4,16,51,,,,,,,,283,
CS(=O)(=O)CCCOc1cccc2c1ccn2-c1ccnc(N[C@H]2CC[C@H](C(=O)N3CC[C@@H](F)C3)CC2)n1,2.5,0.59,14,64,,,,,,,,175,
CCN(CC)C(=O)[C@H]1CC[C@H](Nc2nccc(-n3ccc4c(OCCCS(C)(=O)=O)cccc43)n2)CC1,4.6,0.58,14,57,,,,,,,,609,
COC1CCN(C(=O)[C@H]2CC[C@H](Nc3nccc(-n4ccc5c(OCCCS(C)(=O)=O)cccc54)n3)CC2)CC1,2.9,1.4,4.7,28,,,,,,,,141,
CS(=O)(=O)CCCOc1cccc2c1ccn2-c1ccnc(N[C@H]2CC[C@H](C(=O)N3CC[C@@H](O)C3)CC2)n1,2.6,1.1,9.7,47,,,,,,,,19,
CC(C)(O)[C@H]1CC[C@H](Nc2nccc(-n3ncc4c(OCCCS(C)(=O)=O)cccc43)n2)CC1,18,0.24,4,21,,,,,,,,,

# Further lines, with some results ahead:
Ratio IC50 [1],IC50 [2] [µM],IC50 [3] [nM],IC50 [4] [nM],IC50 [5] [nM],Ratio IC50 (Homo sapiens),IC50 [6] [nM],IC50 [7] [nM],IC50 [8] [nM],IC50 (MAP kinase p38) [µM],IC50 (Cytochrome P450 2C9) [nM],microsomal CLint [9] [µL/min/mg],SMILES,IC50 (HCT-116) [µM]
28,0.96,24,139,,,,,,,,,OCCCOc1cccc2c1cnn2-c1ccnc(N[C@H]2CC[C@H](O)CC2)n1,
,12,570,1200,,,,,,,,,O[C@H]1CC[C@H](Nc2nccc(-c3nnc4ccccn34)n2)CC1,
147,> 30,12,79,,,,,,,,,CCCOc1cccc2c1cnn2-c1ccnc(N[C@H]2CC[C@H](O)CC2)n1,
,,770,2900,,,,,,,,,O[C@H]1CC[C@H](Nc2nccc(N3CCc4ccccc43)n2)CC1,
5.7,2,34,194,,,,,,,,,OCC(O)COc1cccc2c1cnn2-c1ccnc(N[C@H]2CC[C@H](O)CC2)n1 (stereo partly specified),
,8.2,140,720,,,,,,,,,O[C@H]1CC[C@H](Nc2nccc(-c3c[nH]c4ccccc34)n2)CC1,
37,3.1,,,,,,,,,,,COc1cccc2c1cnn2-c1ccnc(N[C@H]2CC[C@H](O)CC2)n1,
